In ChEMBL document CHEMBL3227985, “N-Alkylated 2-aminotetralins: central dopamine-receptor stimulating activity” (J Med Chem, 1979):
Activity calls are given as the source filed them. No cut-off for these calls is given here.

Legend:
Rattus norvegicus [1] = experiment: Central dopamine receptor stimulating activity in Sprague-Dawley rat assessed as reduction in DOPA accumulation in striatum of brain at 2 umol/kg, sc by spectrophotometric method; assay type: functional
Method in brief: (§1)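 Male Sprague-Dawley rats (200-350 g), reserpinized. Compounds dissolved in saline immediately before use, neutral pH, 10 mL/kg, given sc over a dose range. Aromatic-L-amino-acid decarboxylase inhibited (100 mg/kg). Dopa and 5-HTP accumulation measured spectrophotometrically in striatum, limbic forebrain and remaining hemispheral portions. ED50 = dose giving 50% of maximal reduction versus control portions, estimated from dose-response curves. Experiments run 9–12 a.m.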

Rattus norvegicus [2] = experiment: Central serotonin receptor stimulating activity in Sprague-Dawley rat assessed as reduction in 5-HTP accumulation in hemispheral portion of cerebrum at 2 umol/kg, sc by spectrophotometric method; assay type: functional, organism-based; method in brief: as §1
Rattus norvegicus [3] = experiment: Central serotonin receptor stimulating activity in Sprague-Dawley rat assessed as reduction in 5-HTP accumulation in striatum of brain at 2 umol/kg, sc by spectrophotometric method; assay type: functional, organism-based; method in brief: as §1
Rattus norvegicus [4] = experiment: Central serotonin receptor stimulating activity in Sprague-Dawley rat assessed as reduction in 5-HTP accumulation in limbic region of brain at 2 umol/kg, sc by spectrophotometric method; assay type: functional, organism-based; settings: Limbic system; method in brief: as §1
Rattus norvegicus [5] = experiment: Central dopamine receptor stimulating activity in Sprague-Dawley rat assessed as reduction in DOPA accumulation in limbic region of brain at 2 umol/kg, sc by spectrophotometric method; assay type: functional; settings: Limbic system; method in brief: as §1
Rattus norvegicus [6] = experiment: Central dopamine receptor stimulating activity in reserpenized Sprague-Dawley rat assessed as duration of action of motor activity at 2 umol/kg, sc measured 6 hrs post-reserpine challenge by motility meter analysis; assay type: functional
Method in brief: (§2)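 Male Sprague-Dawley rats (200-350 g) given reserpine 10 mg/kg ip 6 h before testing. Drug in saline, 2 µmol/kg sc in the neck. Rats then placed singly in photocell motility meters. Counts recorded per 5-min period until effect ceased (<10 counts/5 min), giving duration and AUC. Means of four to six recordings. Testing 1–6 p.m.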

Rattus norvegicus [7] = experiment: Toxicity in sc dosed Sprague-Dawley rat assessed as gross behaviour at ED50; assay type: organism-based; settings: in vivo
Rattus norvegicus [8] = experiment: Central dopamine receptor stimulating activity in reserpenized Sprague-Dawley rat assessed as latency period of motor activity at 2 umol/kg, sc measured 6 hrs post-reserpine challenge by motility meter analysis; assay type: functional; method in brief: as §2
Rattus norvegicus [9] = experiment: Central noradrenaline receptor stimulating activity in Sprague-Dawley rat assessed as reduction in DOPA accumulation in hemispheral portion of cerebrum at 2 umol/kg, sc by spectrophotometric method; assay type: functional, organism-based; method in brief: as §1
Rattus norvegicus [10] = experiment: Central dopamine receptor stimulating activity in reserpenized Sprague-Dawley rat assessed as duration of action of motor activity at 20 umol/kg, po administered via stomach tube measured 6 hrs post-reserpine challenge by motility meter analysis; assay type: functional
Method in brief: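 Male Sprague-Dawley rats (200-350 g) given reserpine 10 mg/kg ip 6 h before testing. Drug in saline, 20 µmol/kg po by stomach tube. Rats then placed singly in photocell motility meters. Counts recorded per 5-min period until effect ceased (<10 counts/5 min) to give duration of action. Testing 1–6 p.m.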

SMILES | ED50 (Rattus norvegicus [1]) | Activity (Rattus norvegicus [2]) | Activity (Rattus norvegicus [3]) | Activity (Rattus norvegicus [4]) | ED50 (Rattus norvegicus [5]) | Time (Rattus norvegicus [6]) | Activity (Rattus norvegicus [7]) | Time (Rattus norvegicus [8]) | Activity (Rattus norvegicus [9]) | Time (Rattus norvegicus [10])
Br.CCCNC1CCc2c(O)cccc2C1 (stereo not drawn) | 0.046 µmol/kg | inactive | inactive | inactive | 0.04 µmol/kg | 45 min | Non-toxic | 0 min | inactive | –
Br.CCN(CC)C1CCc2c(O)cccc2C1 (stereo not drawn) | 0.071 µmol/kg | inactive | inactive | inactive | 0.077 µmol/kg | 54 min | Non-toxic | 0 min | inactive | –
Br.CCNC1CCc2c(O)cccc2C1 (stereo not drawn) | 0.066 µmol/kg | inactive | inactive | inactive | 0.072 µmol/kg | 50 min | Non-toxic | 3 min | inactive | –
CCCN(C)C1CCc2c(cccc2OC)C1.Cl (stereo not drawn) | 0.096 µmol/kg | inactive | inactive | inactive | 0.12 µmol/kg | 69 min | Non-toxic | 15 min | inactive | –
CCCCCN(CCC)C1CCc2c(cccc2OC)C1.O=C(O)C(=O)O (stereo not drawn) | 0.101 µmol/kg | inactive | inactive | inactive | 0.092 µmol/kg | 93 min | Non-toxic | 15 min | inactive | –
CCCCN(CC)C1CCc2c(cccc2OC)C1.Cl (stereo not drawn) | 0.079 µmol/kg | inactive | inactive | inactive | 0.068 µmol/kg | 140 min | Non-toxic | 16 min | inactive | –
CN1CCc2cccc3c2[C@H]1Cc1ccc(O)c(O)c1-3 [APOMORPHINE] | 0.22 µmol/kg | – | – | – | 0.19 µmol/kg | 60 min | – | 0 min | – | 33 min
Br.CCCCN(CC)C1CCc2c(O)cccc2C1 (stereo not drawn) | 0.035 µmol/kg | inactive | inactive | inactive | 0.03 µmol/kg | 118 min | Non-toxic | 0 min | inactive | 63 min
Br.CCCCN(CCC)C1CCc2c(O)cccc2C1 (stereo not drawn) | 0.014 µmol/kg | inactive | inactive | inactive | 0.011 µmol/kg | 158 min | Non-toxic | 0 min | inactive | 117 min
Br.CCCN(CC)C1CCc2c(O)cccc2C1 (stereo not drawn) | 0.017 µmol/kg | inactive | inactive | inactive | 0.024 µmol/kg | 82 min | Non-toxic | 0 min | inactive | 40 min
Br.CCCN(CCC)C1CCc2c(O)cccc2C1 (stereo not drawn) | 0.009 µmol/kg | inactive | inactive | inactive | 0.011 µmol/kg | 127 min | Non-toxic | 0 min | inactive | 121 min
Br.CCCN(CCC)C1CCc2c(ccc(O)c2O)C1 (stereo not drawn) | 0.007 µmol/kg | inactive | inactive | inactive | 0.007 µmol/kg | 193 min | Non-toxic | 0 min | inactive | –
